ChEMBL document CHEMBL4689842, “EUbOPEN Chemogenomics Library wave 1” (2021)

Tested on: U2OS
Assay: Multiplex assay against U2OS
Assay type: toxicity, cell-based
Details: human
How it was run: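 Phenotypes for tubulin, mitochondrial mass and membrane permeability are expressed as per cents of healthy-nucleus cells. Cells were stained live at seeding with Hoechst33342, BioTracker Green Microtubule Cytoskeleton Dye, MitoTracker Red and Annexin V Alexa Fluor 680, then imaged after compound addition on a CQ1 microscope at 37°C and 5% CO2. Machine-learning gating in CellPathfinder separated Hoechst high-intensity objects from normal cells, divided normal cells by nuclear state (healthy, pyknosed, fragmented) and divided pyknosed cells into mitotic or apoptotic.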

[1] = 12 h, 1 µM, compound concentration 1 uM, replicate 1
[2] = 12 h, 1 µM, compound concentration 1 uM, replicate 2
[3] = 12 h, 10 µM, compound concentration 10 uM, replicate 1
[4] = 12 h, 10 µM, compound concentration 10 uM, replicate 2
[5] = 24 h, 1 µM, compound concentration 1 uM, replicate 1
[6] = 24 h, 1 µM, compound concentration 1 uM, replicate 2
[7] = 24 h, 10 µM, compound concentration 10 uM, replicate 1
[8] = 24 h, 10 µM, compound concentration 10 uM, replicate 2
[9] = 48 h, 1 µM, compound concentration 1 uM, replicate 1
[10] = 48 h, 1 µM, compound concentration 1 uM, replicate 2
[11] = 48 h, 10 µM, compound concentration 10 uM, replicate 1
[12] = 48 h, 10 µM, compound concentration 10 uM, replicate 2

`CC1=C(C(=O)Nc2cc3cn[nH]c3cc2F)C(c2ccc(C(F)(F)F)cc2)CC(=O)N1` (stereo not drawn) was tested, and the “Population Apoptotic (%)” value [1] was 46%, the “Population Fragmented Nuclei (%)” value [1] was 9% and the “Population Healthy Nuclei (%)” value [1] was 78%. For the same compound, the “Population Hoechst High Intensity Objects (%)” value [1] was 4%, the “Population Membrane Permeable-Phenotype (%)” value [1] was 6% and the “Population Mitochondria Different-Phenotype (%)” value [1] was 5%. The “Population Mitotic Cells (%)” value [1] was 53%, the “Population Normal (%)” value [1] was 95% and the “Population Pyknosed Nuclei (%)” value [1] was 12%. The “Population Tubulin-Different-Phenotype (%)” value [1] was 10%, the “Total Cell Count” value [1] was 190 and the “Population Apoptotic (%)” value [2] was 50%. For the same compound, the “Population Fragmented Nuclei (%)” value [2] was 2%, the “Population Healthy Nuclei (%)” value [2] was 93% and the “Population Hoechst High Intensity Objects (%)” value [2] was 10%. The “Population Membrane Permeable-Phenotype (%)” value [2] was 4%, the “Population Mitochondria Different-Phenotype (%)” value [2] was 9% and the “Population Mitotic Cells (%)” value [2] was 50%. The “Population Normal (%)” value [2] was 89%, the “Population Pyknosed Nuclei (%)” value [2] was 4% and the “Population Tubulin-Different-Phenotype (%)” value [2] was 14%. The “Total Cell Count” value [2] was 76, the “Population Apoptotic (%)” value [3] was 40% and the “Population Fragmented Nuclei (%)” value [3] was 7%. For the same compound, the “Population Healthy Nuclei (%)” value [3] was 77%, the “Population Hoechst High Intensity Objects (%)” value [3] was 8% and the “Population Membrane Permeable-Phenotype (%)” value [3] was 3%. For the same compound, the “Population Mitochondria Different-Phenotype (%)” value [3] was 9%, the “Population Mitotic Cells (%)” value [3] was 60% and the “Population Normal (%)” value [3] was 91%. For the same compound, the “Population Pyknosed Nuclei (%)” value [3] was 14%, the “Population Tubulin-Different-Phenotype (%)” value [3] was 4% and the “Total Cell Count” value [3] was 223. The “Population Apoptotic (%)” value [4] was 50%, the “Population Fragmented Nuclei (%)” value [4] was 21% and the “Population Healthy Nuclei (%)” value [4] was 70%. The “Population Hoechst High Intensity Objects (%)” value [4] was 9%, the “Population Membrane Permeable-Phenotype (%)” value [4] was 5% and the “Population Mitochondria Different-Phenotype (%)” value [4] was 12%. The “Population Mitotic Cells (%)” value [4] was 50%, the “Population Normal (%)” value [4] was 90% and the “Population Pyknosed Nuclei (%)” value [4] was 7%. For the same compound, the “Population Tubulin-Different-Phenotype (%)” value [4] was 25%, the “Total Cell Count” value [4] was 97 and the “Population Apoptotic (%)” value [5] was 56%. For the same compound, the “Population Fragmented Nuclei (%)” value [5] was 8%, the “Population Healthy Nuclei (%)” value [5] was 82% and the “Population Hoechst High Intensity Objects (%)” value [5] was 2%. The “Population Membrane Permeable-Phenotype (%)” value [5] was 6%, the “Population Mitochondria Different-Phenotype (%)” value [5] was 9% and the “Population Mitotic Cells (%)” value [5] was 43%. The “Population Normal (%)” value [5] was 97%, the “Population Pyknosed Nuclei (%)” value [5] was 8% and the “Population Tubulin-Different-Phenotype (%)” value [5] was 9%. For the same compound, the “Total Cell Count” value [5] was 176, the “Population Apoptotic (%)” value [6] was 42% and the “Population Fragmented Nuclei (%)” value [6] was 7%. For the same compound, the “Population Healthy Nuclei (%)” value [6] was 86%, the “Population Hoechst High Intensity Objects (%)” value [6] was 4% and the “Population Membrane Permeable-Phenotype (%)” value [6] was 10%. For the same compound, the “Population Mitochondria Different-Phenotype (%)” value [6] was 13%, the “Population Mitotic Cells (%)” value [6] was 57% and the “Population Normal (%)” value [6] was 95%. The “Population Pyknosed Nuclei (%)” value [6] was 6%, the “Population Tubulin-Different-Phenotype (%)” value [6] was 16% and the “Total Cell Count” value [6] was 93. For the same compound, the “Population Apoptotic (%)” value [7] was 66%, the “Population Fragmented Nuclei (%)” value [7] was 6% and the “Population Healthy Nuclei (%)” value [7] was 86%. The “Population Membrane Permeable-Phenotype (%)” value [7] was 1%, the “Population Mitochondria Different-Phenotype (%)” value [7] was 6% and the “Population Mitotic Cells (%)” value [7] was 33%. The “Population Pyknosed Nuclei (%)” value [7] was 7%, the “Population Tubulin-Different-Phenotype (%)” value [7] was 4% and the “Total Cell Count” value [7] was 277. The “Population Apoptotic (%)” value [8] was 75%, the “Population Fragmented Nuclei (%)” value [8] was 23% and the “Population Healthy Nuclei (%)” value [8] was 68%. The “Population Hoechst High Intensity Objects (%)” value [8] was 6%, the “Population Membrane Permeable-Phenotype (%)” value [8] was 4% and the “Population Mitochondria Different-Phenotype (%)” value [8] was 14%. The “Population Mitotic Cells (%)” value [8] was 25%, the “Population Normal (%)” value [8] was 93% and the “Population Pyknosed Nuclei (%)” value [8] was 8%. The “Population Tubulin-Different-Phenotype (%)” value [8] was 29%, the “Total Cell Count” value [8] was 119 and the “Population Apoptotic (%)” value [9] was 34%. For the same compound, the “Population Fragmented Nuclei (%)” value [9] was 7%, the “Population Healthy Nuclei (%)” value [9] was 85% and the “Population Hoechst High Intensity Objects (%)” value [9] was 2%. The “Population Membrane Permeable-Phenotype (%)” value [9] was 3%, the “Population Mitochondria Different-Phenotype (%)” value [9] was 12% and the “Population Mitotic Cells (%)” value [9] was 65%. For the same compound, the “Population Normal (%)” value [9] was 97%, the “Population Pyknosed Nuclei (%)” value [9] was 7% and the “Population Tubulin-Different-Phenotype (%)” value [9] was 11%. The “Total Cell Count” value [9] was 181, the “Population Apoptotic (%)” value [10] was 75% and the “Population Fragmented Nuclei (%)” value [10] was 6%. The “Population Healthy Nuclei (%)” value [10] was 90%, the “Population Hoechst High Intensity Objects (%)” value [10] was 4% and the “Population Membrane Permeable-Phenotype (%)” value [10] was 6%. The “Population Mitochondria Different-Phenotype (%)” value [10] was 18%, the “Population Mitotic Cells (%)” value [10] was 25% and the “Population Normal (%)” value [10] was 95%. For the same compound, the “Population Pyknosed Nuclei (%)” value [10] was 2%, the “Population Tubulin-Different-Phenotype (%)” value [10] was 12% and the “Total Cell Count” value [10] was 77. For the same compound, the “Population Fragmented Nuclei (%)” value [11] was 7%, the “Population Healthy Nuclei (%)” value [11] was 77% and the “Population Hoechst High Intensity Objects (%)” value [11] was 2%. The “Population Membrane Permeable-Phenotype (%)” value [11] was 3%, the “Population Mitochondria Different-Phenotype (%)” value [11] was 12% and the “Population Normal (%)” value [11] was 97%. The “Population Pyknosed Nuclei (%)” value [11] was 15%, the “Population Tubulin-Different-Phenotype (%)” value [11] was 3% and the “Total Cell Count” value [11] was 438. The “Population Apoptotic (%)” value [12] was 50%, the “Population Fragmented Nuclei (%)” value [12] was 15% and the “Population Healthy Nuclei (%)” value [12] was 76%. For the same compound, the “Population Hoechst High Intensity Objects (%)” value [12] was 3%, the “Population Membrane Permeable-Phenotype (%)” value [12] was 8% and the “Population Mitochondria Different-Phenotype (%)” value [12] was 28%. The “Population Mitotic Cells (%)” value [12] was 50%, the “Population Normal (%)” value [12] was 96% and the “Population Pyknosed Nuclei (%)” value [12] was 8%. The “Population Tubulin-Different-Phenotype (%)” value [12] was 32% and the “Total Cell Count” value [12] was 170.
